Screening data as filed in PubChem.
Rows were chosen to be rich in hits. Some 1.3% of all compounds tested hit in one or more screens of this group.
aDG glyco up – increases alpha dystroglycan glycosylation; Pro5-aDG cells, alpha-DG glycosylation AlphaScreen (IIH6); 0% Pro5, 100% B10-LARGE cell signal; activation, % at 10 µM; 360,000 tested, 0.22% active; AID 624168;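 active means activation of at least 8% versus controls, or a plate z-score of at least 8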;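 further: Pro5 are CHO cells carrying HIG-tagged alpha-DG that lacks glycosylation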
CendR NRP1 mod – modulators of CendR peptide binding to human neuropilin-1; O14786; FAM-RPARPAR peptide binding to NRP-1, fluorescence polarization; inhibition, % at 25 µM; 360,000 tested, 0.85% active;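 active means inhibition or corrected inhibition above about 18%, plus a signal ratio from 0.5 to 1.5, limit read from the data, passing the limit was not always enough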
Tn6 DDE FP – inhibitors of Tn6 peptide binding to human fibrin DD(E); P02675; Fibrin DD(E) TRITC-Tn6 fluorescence polarization displacement; inhibition, % at 8.3 µM; 370,000 tested, 0.21% active; AID 720509;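 active means inhibition above a per-campaign cutoff: mean of compounds within control limits plus 3 SD, cut at about 15% in these data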;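 further: 0% = median of all compound wells on the plate and 100% = blocking peptide control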
DDE Tn7 FP inh – disrupts Tn7 cyclic peptide binding to fibrin D-Dimer-E complex; FP displacement of FITC-Tn7 peptide from fibrin DD(E); 0% = median of compound wells per plate; inhibition, % at 8.3 µM; 370,000 tested, 0.13% active; AID 720508;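 active means inhibition above the mean of compounds falling within the control limits plus 3 SD of them, cut at about 14% in these data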;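 further: 0% = plate median of compound wells and 100% = 10 µM Aha-Tn7 peptide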
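Assay system: Fibrin-DD(E) protein isolated from polymerized human fibrin clots; read-out basis: percent inhibition; medium: Tris/NaCl/CaCl2 buffer, pH 7.8; signal: FP measurement; incubation: 10 min plus 3 h, room temperature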
DDE Tn6 FP ctr – counter-screen for inhibitors of Tn6 peptide binding to fibrin DD(E); shares compounds with Tn6 DDE FP; TRITC-Tn6 fluorescence polarization displacement; 0% = median of compound wells, not DMSO; inhibition, % at 8.3 µM; 680 tested, 2% active; AID 720621;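 active means inhibition above the mean of test compounds lying between the control limits plus 3 SD of those, cut at about 14% in these data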;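 further: 0% = median of compound wells and 100% = wells with Aha-Tn7 blocking peptide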
Tn6 DDE conf – DD(E)-Tn6 binding inhibition, FP confirmation; FP displacement of TRITC-Tn6 peptide from DD(E); 0% = per-plate median of test wells; 680 tested, 10% active; shares compounds with Tn6 DDE FP; AID 720631; inhibition, % at 8.3 µM;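 active means inhibition above the mean of compounds lying within the control limits plus 3 SD, cut at about 16% in these data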;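 further: 100% = high control wells holding a competing inhibitor peptide at 10 µM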
* marks the source's active call; other numbers are inactive results; ! = repeats disagree.

How did Cc1ccc(C2CCC3(CCC(=O)N3CCO)CC2)cc1 (configuration not stated) do in these assays?
Tn6 DDE FP: 19.9*!; DDE Tn7 FP inh: 1.3; DDE Tn6 FP ctr: 7.1; Tn6 DDE conf: 3.4

What do the screens show for `Cc1cccc(C)c1NC(=O)CNC(=O)C1CCCN(C(=O)c2ccc(Cl)cc2)C1` (configuration not stated)?
aDG glyco up: 0.0; CendR NRP1 mod: -6.2; Tn6 DDE FP: -1.1; DDE Tn7 FP inh: -3.7

How did Cc1ccc(C)c(Cn2nnc3c(=O)[nH]c(C4CCN(S(=O)(=O)c5ccc(S(=O)(=O)N(C)C)cc5)CC4)nc32)c1 do in these assays?
aDG glyco up: 0.1; CendR NRP1 mod: -8.6; Tn6 DDE FP: 3.6; DDE Tn7 FP inh: -2.3

How did CCOc1ccc(-n2c(COc3ccccc3)nnc2SCC(=O)Nc2ccc3c(c2)OCCO3)cc1 do in these assays?
Tn6 DDE FP: -3.2; DDE Tn7 FP inh: 3.7

What do the screens show for `O=C(COC(=O)CC1CC2CCC1C2)NC(=O)NCc1ccco1` (configuration not stated)?
aDG glyco up: -0.3; CendR NRP1 mod: -5.1; Tn6 DDE FP: 19.5*; DDE Tn7 FP inh: 1.0; DDE Tn6 FP ctr: 0.9; Tn6 DDE conf: -5.2

Results for CC(=O)Nc1ccc2c(c1)C(C)(C)C(C)N2C (configuration not stated) ?
Tn6 DDE FP: 22.4*; DDE Tn7 FP inh: -4.6; DDE Tn6 FP ctr: 2.4; Tn6 DDE conf: 7.0

What do the screens show for `CCOC(=O)c1cc2c(=Cc3ccc(N(C)C)cc3)c3ccccc3n2[n+]1C`?
aDG glyco up: 0.3; CendR NRP1 mod: -73.7; Tn6 DDE FP: 21.5*; DDE Tn7 FP inh: -2.3; DDE Tn6 FP ctr: 5.7; Tn6 DDE conf: -15.3

Results for O=C(NCCc1cccs1)Nc1ccc2nc([C@@H]3O[C@H](CO)[C@@H](O)[C@H]3O)[nH]c2c1 ?
aDG glyco up: -0.2; CendR NRP1 mod: -2.0; Tn6 DDE FP: 2.3; DDE Tn7 FP inh: -2.3

Results for O=C(Nc1c(-c2ccccc2)[nH][nH]c1=O)c1ccco1 ?
aDG glyco up: -0.1; CendR NRP1 mod: -1.6; Tn6 DDE FP: 1.5; DDE Tn7 FP inh: 2.3

What do the screens show for `O=S(=O)(c1ccccc1F)n1c(CN2CCOCC2)nc2ccccc21`?
Tn6 DDE FP: -7.3; DDE Tn7 FP inh: 12.5

How did CCCC(=O)N1CCC1(C)C(=O)Nc1ccc2nccnc2c1 (configuration not stated) do in these assays?
aDG glyco up: -0.2; CendR NRP1 mod: -6.9; Tn6 DDE FP: 5.1; DDE Tn7 FP inh: -1.4

Results for N#C/C(=C\c1cccnc1)C(=O)Nc1ccc(O)cc1F ?
aDG glyco up: -0.1; CendR NRP1 mod: -1.2; Tn6 DDE FP: 49.4*; DDE Tn7 FP inh: 0.3; DDE Tn6 FP ctr: -1.8; Tn6 DDE conf: -1.1

How did CCC(C)[C@H](NC(=O)Nc1ccc(S(N)(=O)=O)cc1)C(=O)O (some centres not stated) do in these assays?
aDG glyco up: -0.3; CendR NRP1 mod: 0.2; Tn6 DDE FP: 4.1; DDE Tn7 FP inh: -2.7

How did COC(=O)[C@]12C[C@H](CC(=O)N3CCSCC3)C(=O)N(Cc3ccccc3)C1=C[C@H](C(C)C)O[C@@H]2C1CC1 do in these assays?
Tn6 DDE FP: 1.0; DDE Tn7 FP inh: 1.4

What do the screens show for `CCOc1ccc(S(=O)(=O)NCCC(=O)NCCOc2ccccc2OC)cc1`?
aDG glyco up: -0.3; CendR NRP1 mod: -6.9; Tn6 DDE FP: 22.2*; DDE Tn7 FP inh: 0.3; DDE Tn6 FP ctr: 1.1; Tn6 DDE conf: 1.7

Results for CCOc1ccccc1NC(=O)NCc1ccccn1 ?
aDG glyco up: -0.4; CendR NRP1 mod: 11.3; Tn6 DDE FP: 19.0*; DDE Tn7 FP inh: 3.2; DDE Tn6 FP ctr: 8.0; Tn6 DDE conf: 5.1

How did C=CCn1c(-c2ccc(F)cc2)n[nH]c1=S do in these assays?
aDG glyco up: 0.5; CendR NRP1 mod: -4.4; Tn6 DDE FP: 15.9*; DDE Tn7 FP inh: -2.5; DDE Tn6 FP ctr: -1.8; Tn6 DDE conf: -21.3

What do the screens show for `Cc1ccc(NC(=O)Cc2ccc(F)cc2)c(S(=O)(=O)N2CCOCC2)c1`?
Tn6 DDE FP: 1.4; DDE Tn7 FP inh: -3.9

What do the screens show for `Oc1ccc(C[C@H]2CNC(=S)N2CC2CCCN2C[C@H](Cc2ccc(O)cc2)N2C[C@H](Cc3ccc(O)cc3)N(CC3CCCCCC3)C2=S)cc1` (some centres not stated)?
aDG glyco up: -0.3; CendR NRP1 mod: 3.3; Tn6 DDE FP: 31.0*; DDE Tn7 FP inh: 8.5; DDE Tn6 FP ctr: -2.5; Tn6 DDE conf: -0.7

Results for Oc1ccc(C[C@H]2CNC(=S)N2C[C@H]2CCCN2C[C@H](Cc2ccccc2)N2C[C@H](Cc3ccc(O)cc3)N(CCc3ccccc3)C2=S)cc1 ?
aDG glyco up: 0.3; CendR NRP1 mod: 12.2; Tn6 DDE FP: 17.4*; DDE Tn7 FP inh: 3.4; DDE Tn6 FP ctr: -1.5; Tn6 DDE conf: -10.4

Results for COC(=O)C1=C(N)Oc2cc(N(C)C)ccc2C1c1ccccc1OC (configuration not stated) ?
aDG glyco up: 0.5; CendR NRP1 mod: -45.9; Tn6 DDE FP: 36.2*; DDE Tn7 FP inh: 6.8; DDE Tn6 FP ctr: 7.3; Tn6 DDE conf: -8.6

Results for O=C(OCc1cc([N+](=O)[O-])cc2c1OCOC2)c1ccccn1 ?
aDG glyco up: -0.3; CendR NRP1 mod: 22.0; Tn6 DDE FP: 17.5*; DDE Tn7 FP inh: -3.1; DDE Tn6 FP ctr: -0.4; Tn6 DDE conf: -3.2

Results for COc1ccc(C(=O)N(C)Cc2ccc(C)o2)cc1OC1CCN(C(C)=O)CC1 ?
aDG glyco up: 0.1; CendR NRP1 mod: -0.2; Tn6 DDE FP: 16.1*; DDE Tn7 FP inh: -5.2; DDE Tn6 FP ctr: 8.6; Tn6 DDE conf: 5.6

Results for Cc1noc(C)c1NC(=O)Nc1ccc2c(c1)C(=O)N([C@@H](C)CO)C[C@@H](C)[C@H](CN(C)S(=O)(=O)c1ccc(F)cc1)OCCCC[C@H](C)O2 ?
Tn6 DDE FP: 4.1; DDE Tn7 FP inh: 0.6

How did Cc1cc2c(cc1C)-n1nnnc1C(N(Cc1ccccc1)Cc1ccccc1)C(=O)N2 (configuration not stated) do in these assays?
aDG glyco up: 0.1; CendR NRP1 mod: 9.5; Tn6 DDE FP: 3.2; DDE Tn7 FP inh: -1.9

Results for CCN(CC)c1ccc(/C=c2\sc3nc4ccccc4n3c2=O)c(O)c1 ?
aDG glyco up: 3.1; CendR NRP1 mod: -35.9; Tn6 DDE FP: 17.9*; DDE Tn7 FP inh: 4.0; DDE Tn6 FP ctr: 1.0; Tn6 DDE conf: 8.2

What do the screens show for `Cc1cc2c(cc1S(=O)(=O)N1CCN(c3cccc(C)c3C)CC1)OCCN2C`?
aDG glyco up: -0.5; CendR NRP1 mod: -3.3; Tn6 DDE FP: 130.6*; DDE Tn7 FP inh: -0.8; DDE Tn6 FP ctr: 8.4; Tn6 DDE conf: 67.1*
